The source made the active and inactive calls.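 How the source made its calls, unless noted: active means NADPH fluorescence slope more negative than the mean of all samples by about 3 SD, 99.7% confidence; inactive means the rest.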

Assay [1] can be described thus: inhibitors of TNFa-induced NFkB p65 translocation, primary screen, imaging, HUVEC, MLSMR starter and 10KST1 sets (AID 438;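 active means inhibition above 20% together with a positive visual image hit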;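 further: compound added about 3h40 before a 20 min TNFalpha stimulation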;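 on inhibition: signal is the nuclear over cytoplasmic p65 intensity ratio per well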). Conditions: HUVEC TNFa-induced p65 nuclear translocation; cell count: measured here: nuclei count (cytotoxicity indicator), at 2.08 µM; inhibition: at 2 µM, stronger effect = higher value, 0% TNFa-plus-vehicle, 100% no-TNFa wells.
Assay [2] in a line: endothelial E-selectin expression blockers – imaging, HUVEC, immunofluorescence, MLSMR starter and 10KST1 sets, primary screen (AID 487;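 active means visually confirmed hit in the image check and inhibition above 20%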;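 on inhibition: signal is fraction of cell area covered by stained E-selectin grains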;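 on nuclei count: 100% = median nuclei count of all wells on the same plate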). Conditions: HUVEC TNFalpha-induced E-selectin immunofluorescence imaging, at 2 µM; inhibition: stronger effect = higher value; nuclei count: measured here: cell number, toxicity.
Assay [3] can be described thus: Primary imaging screen for DUSP6 inhibitors that restore phospho-Erk in transfected HeLa cells, chemical complementation (AID 609;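 active means compounds giving at least 50% inhibition in the cell-based MKP-3 phosphatase rescue imaging test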;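 on inhibition: phospho-Erk level distribution per well compared with pooled transfected vehicle control wells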). Conditions: HeLa MKP-3 transfected, phospho-Erk imaging KS statistic, at 10 µM, cells stimulated with TPA for 15 min.
Assay [4] has as its target Dual specificity protein phosphatase 6 (Homo sapiens) (UniProt Q16828). Described as above. Conditions: HeLa MKP-3 transfected, phospho-Erk imaging KS statistic; at 10 µM; stronger effect = higher value; cells stimulated with TPA for 15 min.
For assay [5], the target named is Voltage-gated potassium channel subunit beta-2 (Rattus norvegicus) (UniProt P62483). The assay is described as follows: inhibitors of rat Kvbeta2 reductase activity – biochemical, NADPH fluorescence, primary screen (AID 622;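 active means fluorescence slope higher than the sample average by over 3 SD, cut at about -0.22 in these data, passing the limit was not always enough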;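 further: slope of raw intensity against log time taken from 70 to 1610 s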). Conditions: recombinant KvBeta, 4-cyanobenzaldehyde reduction, at 10 µM, stronger effect = higher value.
Voltage-gated potassium channel subunit beta-2 (Rattus norvegicus), sequence (P62483 whole entry, looked up): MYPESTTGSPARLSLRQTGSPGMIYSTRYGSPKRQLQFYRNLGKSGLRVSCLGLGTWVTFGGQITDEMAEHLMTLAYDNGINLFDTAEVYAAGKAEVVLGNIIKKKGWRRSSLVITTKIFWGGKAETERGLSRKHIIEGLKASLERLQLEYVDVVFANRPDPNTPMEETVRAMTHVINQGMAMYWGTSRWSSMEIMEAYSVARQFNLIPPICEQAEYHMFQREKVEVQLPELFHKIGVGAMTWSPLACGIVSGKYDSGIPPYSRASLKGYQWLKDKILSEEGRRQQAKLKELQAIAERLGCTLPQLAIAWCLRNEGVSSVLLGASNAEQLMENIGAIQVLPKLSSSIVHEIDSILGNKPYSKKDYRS
The target is the same in assay [6]. The assay is described as follows: enhancers of rat Kvbeta2 NADPH turnover – biochemical, NADPH fluorescence, primary screen (AID 623).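 Further: fluorescence intensity change per second fitted from 20 to 320 s.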 Conditions: Recombinant KvBeta, NADPH fluorescence decrease slope, 10 min; at 10 µM; stronger effect = lower value.
In assay [7] the target is Alpha-2C adrenergic receptor (Homo sapiens) (UniProt P18825). The assay is described as follows: compounds altering alpha2C-coupled GIRK flux – cell-based, HEK293 alpha2C/GIRK1/2, thallium flux, primary screen (AID 624;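 active means fluorescence slope after compound addition differing from the mean of all screened samples at 99.7% confidence, in either direction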;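 further: slope of fluorescence ratio to pre-addition baseline per second over 15 to 24 s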). Conditions: thallium flux BTC fluorescence, at 10 µM, actives lie on both sides.
Alpha-2C adrenergic receptor (Homo sapiens), sequence (P18825 whole entry, looked up): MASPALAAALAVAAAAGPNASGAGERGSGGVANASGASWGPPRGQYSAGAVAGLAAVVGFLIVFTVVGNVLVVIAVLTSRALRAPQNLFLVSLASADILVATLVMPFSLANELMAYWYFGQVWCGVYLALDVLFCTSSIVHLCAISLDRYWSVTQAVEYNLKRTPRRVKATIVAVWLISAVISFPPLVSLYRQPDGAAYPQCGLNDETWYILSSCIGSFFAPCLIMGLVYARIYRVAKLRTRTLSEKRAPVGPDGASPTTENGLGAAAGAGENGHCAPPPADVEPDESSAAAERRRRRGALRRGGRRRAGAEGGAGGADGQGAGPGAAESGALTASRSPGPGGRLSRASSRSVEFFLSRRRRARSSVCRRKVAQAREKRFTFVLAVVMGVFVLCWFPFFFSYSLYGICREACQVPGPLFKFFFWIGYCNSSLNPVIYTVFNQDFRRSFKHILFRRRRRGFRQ
Assay [8] in a line: inhibitors of larval lipid processing in zebrafish, primary screen, whole organism, PED6 fluorescence, gall bladder and intestine (AID 686;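 active means a full or partial loss of lipid-probe fluorescence in the fish gall bladder, intestine or both, judged by eye; inactive means no fluorescence loss, or compound toxic to the fish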;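 further: larvae 5 to 7 days old with five fish per well; signal comes from phospholipase A2 cleavage of quenched PED6 carried via bile; overnight exposure to compound and PED6 before scoring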). Conditions: Zebrafish larvae PED6 lipid processing, fluorescence scoring; screened at 20 µM (by protocol). The essentials:
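system = live zebrafish larvae aged 5-7 days, whole organism | probe or stimulus = ingested quenched lipid PED6 at 100 nM | doses = 20 µM single dose | timing = overnight exposure | detection = fluorescence microscopy with visual scoring of gall bladder and intestine | read-out = visual per-well fluorescence inhibition score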

Assay [9] in a line: loss of swimming-algae plug formation – whole organism, Chlamydomonas reinhardtii, WT vs cilia-less mutant, absorbance, 96-well, primary screen (AID 463189;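 active means inhibition at or above 50% relative to wild type and mutant plate controls; inactive means inhibition below 50%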;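 further: 0% = wild type cc124 cells in DMSO and 100% = ciliumless bld1 mutant cells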). Conditions: Chlamydomonas reinhardtii gravitaxis, OD600 absorbance, 2 days; at 10 µM; stronger effect = higher value.
[10] abbreviates: measured here: cell density z-score.
Setting [11] is: measured here: nuclear c-Myc green intensity z-score.
The mark [12] stands for this setting: measured here: nuclear pErk red intensity z-score, stronger effect = higher value.

Dual specificity protein phosphatase 6 (Homo sapiens), sequence (Q16828 whole entry, looked up): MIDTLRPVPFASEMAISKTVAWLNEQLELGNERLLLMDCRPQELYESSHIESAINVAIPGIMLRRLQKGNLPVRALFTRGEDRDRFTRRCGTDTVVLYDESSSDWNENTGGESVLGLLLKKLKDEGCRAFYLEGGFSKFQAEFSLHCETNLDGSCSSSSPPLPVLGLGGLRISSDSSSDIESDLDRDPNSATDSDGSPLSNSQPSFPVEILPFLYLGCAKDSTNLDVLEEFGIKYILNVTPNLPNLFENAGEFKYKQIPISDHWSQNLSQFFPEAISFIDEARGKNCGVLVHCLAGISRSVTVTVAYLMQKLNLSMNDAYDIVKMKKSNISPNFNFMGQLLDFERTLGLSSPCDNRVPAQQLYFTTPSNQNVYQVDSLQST

Consider `Cc1ccc(C2/C(=C(\O)c3cnn(-c4ccccc4)c3C)C(=O)C(=O)N2CCN(C)C)o1` (configuration not stated), for which the cell count in assay [1] was 488. Also, the inhibition in assay [1] is 4.7% (inactive); in [2] it was -57.2% (inactive); in assay [4] it was 5.26% (inactive); in assay [9] it was -22.8% (inactive). The molecule further yielded a nuclei count in [2] of 108%. Moreover, the values for the z-score in [3] (setting [10]), in assay [3] (setting [11]) and in [3] (setting [12]) were -0.998, 2.35 and 1.95, respectively. In addition, the fluorescence slope in assay [5] was -0.583 (inactive). Further, the NADPH fluorescence slope in [6] was -3.5e-05 (inactive). Moreover, the slope in assay [7] was 0.00573 (inactive). In addition, the outcome in assay [8] was inactive.
For the molecule `CCn1nnc(C(=O)O)c1C(=O)O`, the cell count in [1] turned out to be 547. Also, the inhibition was -8.1% (inactive) in assay [1], -105% (inactive) in [2], -1.98% (inactive) in assay [4] and -1.97% (inactive) in assay [9]. This molecule also yielded a nuclei count in [2] of 113%. Further, the z-score in assay [3] (setting [10]) is -1.6; in [3] (setting [11]), 1.43; in [3] (setting [12]), 0.467. Moreover, in assay [5], the fluorescence slope is -0.486 (inactive). Moreover, in [6], the NADPH fluorescence slope was -3.2e-05 (inactive). In addition, the slope in assay [7] was 0.00833 (inactive). Also, the result in assay [8] was inactive.
Take `CN(C)c1nc2n(c(=O)n1)C(C#N)CS2` (configuration not stated): the cell count in assay [1] was determined as 364. The inhibition was -3.1% (inactive) in [1], -192% (inactive) in assay [2], 13.2% (inactive) in assay [4] and -3.08% (inactive) in assay [9]. This molecule also returned a nuclei count in [2] of 105%. Also, the results for the z-score in [3] (setting [10]), in assay [3] (setting [11]) and in assay [3] (setting [12]) were 0.947, -1.21 and -1.65, respectively. In assay [5], the fluorescence slope was -0.438 (inactive). In assay [6], the NADPH fluorescence slope was -5.8e-06 (inactive). Besides, in [7], the slope is 0.00693 (inactive). Moreover, the result in assay [8] was inactive.
For `Oc1ccc2ccccc2c1/C=N/n1cnnc1`, the cell count in [1] was 538. Besides, the inhibition was -5.9% (inactive) in assay [1], -57.1% (inactive) in assay [2], -2.91% (inactive) in [4] and -4.69% (inactive) in assay [9]. The molecule further gave a nuclei count in assay [2] of 217%. For the same molecule, the z-score is 0.969 in [3] (setting [10]), 0.692 in [3] (setting [11]) and -0.685 in [3] (setting [12]). Moreover, the fluorescence slope in assay [5] was -0.356 (inactive). Besides, the NADPH fluorescence slope in assay [6] is -1.6e-05 (inactive). For the same molecule, the slope in assay [7] was 0.00487 (inactive). In addition, in [8], the call was inactive.
Regarding `COc1cccc(C2/C(=C(\O)c3ccc4c(c3)OCCO4)C(=O)C(=O)N2CCN(C)C)c1` (configuration not stated), the cell count in assay [1] was 509. Besides, the inhibition in assay [1] was -0.6% (inactive); in assay [2], -108% (inactive); in assay [4], 17.5% (inactive); in [9], -11.2% (inactive). In assay [2], this molecule came in with a nuclei count of 138%. The z-score in [3] (setting [10]) was 1; in [3] (setting [11]) it was -0.131; in [3] (setting [12]), -0.387. Moreover, in assay [5], the fluorescence slope is -0.546 (inactive). Also, the NADPH fluorescence slope in [6] was -3.2e-05 (inactive). Further, the slope in assay [7] is 0.00546 (inactive). Also, in assay [8], the molecule was classed as inactive.
Consider `CN(C)CC(O)COc1cccc(OCC(O)CN(C)C)c1` (configuration not stated), for which the cell count in assay [1] was determined as 433. For the same molecule, the inhibition in assay [1] is -6.5% (inactive); in assay [2] it was -137% (inactive); in assay [4], -7.28% (inactive); in assay [9], -5.71% (inactive). Further, in assay [2], the nuclei count was found to be 155%. In addition, the z-score in assay [3] (setting [10]) was -1.38; in assay [3] (setting [11]), -0.215; in assay [3] (setting [12]), 0.992. Besides, the fluorescence slope in [5] was -0.4 (inactive). Also, the NADPH fluorescence slope in assay [6] was -4.2e-05 (inactive). Besides, the slope in assay [7] is 0.00531 (inactive). Besides, in assay [8], the call was inactive.
`N#CC1=C(SCc2ccccc2)NC2=C(C(=O)CCC2)C1c1ccc2c(c1)OCO2` (configuration not stated): the cell count in assay [1] is 490. Besides, the inhibition in [1] is -28.9% (inactive); in assay [2] it was -54.8% (inactive); in [4] it was -4.27% (inactive); in assay [9], -2.38% (inactive). For the same molecule, the nuclei count in [2] came to 138%. Besides, the z-score is 0.352 in [3] (setting [10]), -1.14 in assay [3] (setting [11]) and -1.35 in [3] (setting [12]). Further, the fluorescence slope in assay [5] is -0.525 (inactive). The NADPH fluorescence slope in assay [6] was -5.3e-05 (inactive). The slope in assay [7] was 0.0074 (inactive). Also, the call in assay [8] was inactive.
For the molecule `COC(=O)c1ccc(CSc2ncnc3c2sc2nc(N4CCOCC4)c4c(c23)CCCC4)o1`, the cell count in assay [1] was 565. Moreover, the inhibition in assay [1] is -11.6% (inactive); in assay [2] it was 7.4% (inactive); in assay [4] it was 1.48% (inactive); in [9] it was -7.35% (inactive). This molecule also registered a nuclei count in assay [2] of 164%. Besides, the z-score in assay [3] (setting [10]) was 0.509; in assay [3] (setting [11]), -1.97; in [3] (setting [12]) it was -0.0919. Further, the fluorescence slope in assay [5] is -0.237 (inactive). Besides, in assay [6], the NADPH fluorescence slope was -1e-05 (inactive). Besides, the slope in assay [7] was 0.00899 (inactive). The molecule was called inactive in assay [8].
Take `Cc1cc(=O)oc(C)c1C(=O)N1CCN(C)CC1`: in assay [1], the cell count was 367. Further, the inhibition in assay [1] is -10.4% (inactive); in [2], -117% (inactive); in [4], -8.59% (inactive); in assay [9] it was 5.44% (inactive). The molecule further had a nuclei count in assay [2] of 167%. For the same molecule, the z-score in assay [3] (setting [10]) was -1.15; in assay [3] (setting [11]) it was 0.212; in assay [3] (setting [12]), 0.815. Also, in [5], the fluorescence slope was -0.463 (inactive). Moreover, the NADPH fluorescence slope in assay [6] is -0.000105 (inactive). For the same molecule, the slope in assay [7] was 0.00444 (inactive). The outcome in assay [8] was inactive.

The term inhibition denotes the relative decrease from the control value, in per cent.

The values are drawn from PubChem BioAssay.
